In ChEMBL document CHEMBL4184148 (Bioorg Med Chem Lett, 2017):

What was measured:
[1] = target: Mitogen-activated protein kinase kinase kinase kinase 5 (Homo sapiens) (UniProt Q9Y4K4); assay: Binding affinity to wild-type human partial length MAP4K5 (M1 to P297 residues) expressed in Escherichia coli BL21 at 1 uM by Kinomescan method relative to control
[2] = target: Citron Rho-interacting kinase (Homo sapiens) (UniProt O14578); assay: Binding affinity to wild-type human partial length CIT (M68 to E432 residues) expressed in Escherichia coli BL21 at 1 uM by Kinomescan method relative to control
[3] = target: Serine/threonine-protein kinase LATS1 (Homo sapiens) (UniProt O95835); assay: Binding affinity to wild-type human partial length LATS1 (Q678 to V1130 residues) expressed in Escherichia coli BL21 at 1 uM by Kinomescan method relative to control
[4] = target: Proto-oncogene tyrosine-protein kinase Src (Homo sapiens) (UniProt P12931); assay: Binding affinity to wild-type human partial length SRC (L240 to L536 residues) expressed in Escherichia coli BL21 at 1 uM by Kinomescan method relative to control
[5] = target: Mitogen-activated protein kinase kinase kinase 12 (DLK) (Homo sapiens) (UniProt Q12852); assay: Binding affinity to wild-type human full length DLK (M1 to P859 residues) expressed in HEK293 cells at 1 uM by Kinomescan method relative to control
[6] = target: Bone morphogenetic protein receptor type-1A (Homo sapiens) (UniProt P36894); assay: Binding affinity to wild-type human partial length BMPR1A (Q214 to I532 residues) expressed in Escherichia coli BL21 at 1 uM by Kinomescan method relative to control
[7] = target: Serine/threonine-protein kinase PAK 6 (Homo sapiens) (UniProt Q9NQU5); assay: Binding affinity to wild-type human partial length PAK6 (N298 to C681 residues) expressed in Escherichia coli BL21 at 1 uM by Kinomescan method relative to control
[8] = target: Tyrosine-protein kinase ABL1 (Homo sapiens) (UniProt P00519); assay: Binding affinity to wild-type human phosphorylated ABL1 (S229 to K512 residues) expressed in HEK293 cells at 1 uM by Kinomescan method relative to control; assay type: cell-based
[9] = target: MAP kinase-activated protein kinase 5 (Homo sapiens) (UniProt Q8IW41); assay: Binding affinity to wild-type human partial length MAPKAPK5 (M1 to D322 residues) expressed in HEK293 cells at 1 uM by Kinomescan method relative to control; assay type: cell-based
[10] = target: Ribosomal protein S6 kinase alpha-4 (Homo sapiens) (UniProt O75676); assay: Binding affinity to wild-type human partial length C-terminal RPS6KA4 kinase domain 2 (M375 to T705 residues) expressed in HEK293 cells at 1 uM by Kinomescan method relative to control; assay type: cell-based
[11] = target: Casein kinase I isoform epsilon (Homo sapiens) (UniProt P49674); assay: Binding affinity to wild-type human full length CSNK1E (M1 to K416 residues) expressed in Escherichia coli BL21 at 1 uM by Kinomescan method relative to control
In short: (§1)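 Run as one kinome-wide competition binding panel with each compound at a single fixed concentration. Results were plotted as a kinome-wide selectivity map.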

[12] = target: Serine/threonine-protein kinase PRP4 homolog (Homo sapiens) (UniProt Q13523); assay: Binding affinity to wild-type human partial length PRP4 (D657 to I1007 residues) expressed in Escherichia coli BL21 at 1 uM by Kinomescan method relative to control
[13] = target: Serine/threonine-protein kinase Sgk3 (Homo sapiens) (UniProt Q96BR1); assay: Binding affinity to wild-type human partial length SGK3 (M119 to L496 residues) expressed in HEK293 cells at 1 uM by Kinomescan method relative to control; assay type: cell-based
[14] = target: Tyrosine-protein kinase receptor TYRO3 (Homo sapiens) (UniProt Q06418); assay: Binding affinity to wild-type human partial length TYRO3 (S497 to T814 residues) expressed in Escherichia coli BL21 at 1 uM by Kinomescan method relative to control
[15] = target: Dual specificity mitogen-activated protein kinase kinase 1 (Homo sapiens) (UniProt Q02750); assay: Binding affinity to wild-type human full length MEK1 (M1 to V393 residues) expressed in HEK293 cells at 1 uM by Kinomescan method relative to control; assay type: cell-based; in short: as §1
[16] = target: Calcium/calmodulin-dependent protein kinase type 1B (Homo sapiens) (UniProt Q6P2M8); assay: Binding affinity to wild-type human partial length CAMK1B (W9 to A311 residues) expressed in HEK293 cells at 1 uM by Kinomescan method relative to control; assay type: cell-based
[17] = target: Platelet-derived growth factor receptor beta (Homo sapiens) (UniProt P09619); assay: Binding affinity to wild-type human partial length PDGFRB (V582 to Y1009 residues) expressed in Escherichia coli BL21 at 1 uM by Kinomescan method relative to control
[18] = system: Epidermal growth factor receptor (Homo sapiens), P00533 [G719S]; assay: Binding affinity to human partial length EGFR G719S mutant (R669 to V1011 residues) expressed in Escherichia coli BL21 at 1 uM by Kinomescan method relative to control
[19] = target: Non-receptor tyrosine-protein kinase TNK1 (Homo sapiens) (UniProt Q13470); assay: Binding affinity to wild-type human full length TNK1 (M1 to P661 residues) expressed in Escherichia coli BL21 at 1 uM by Kinomescan method relative to control
In short: (§2)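 Kinome-wide competition binding panel run by an outside provider, with each compound tested at a single concentration. Activity is read against the kinase panel.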

[20] = target: Ankyrin repeat and protein kinase domain-containing protein 1 (Homo sapiens) (UniProt Q8NFD2); assay: Binding affinity to wild-type human partial length ANKK1 (M1 to A305 residues) expressed in HEK293 cells at 1 uM by Kinomescan method relative to control; assay type: cell-based; in short: as §2
[21] = system: Epidermal growth factor receptor (Homo sapiens), P00533 [L858R,T790M]; assay: Binding affinity to human partial length EGFR L858R/T790M double mutant (R669 to V1011 residues) expressed in HEK293 cells at 1 uM by Kinomescan method relative to control; assay type: cell-based
[22] = target: Serine/threonine-protein kinase MARK1 (Homo sapiens) (UniProt Q9P0L2); assay: Binding affinity to wild-type human partial length MARK1 (Q30 to T341 residues) expressed in Escherichia coli BL21 at 1 uM by Kinomescan method relative to control
[23] = target: 5'-AMP-activated protein kinase catalytic subunit alpha-1 (Homo sapiens) (UniProt Q13131); assay: Binding affinity to wild-type human partial length AMPK alpha1 (M1 to E306 residues) expressed in Escherichia coli BL21 at 1 uM by Kinomescan method relative to control; in short: as §2
[24] = target: Serine/threonine-protein kinase Sgk1 (Homo sapiens) (UniProt O00141); assay: Binding affinity to wild-type human partial length SGK (I60 to L431 residues) expressed in HEK293 cells at 1 uM by Kinomescan method relative to control; assay type: cell-based
[25] = target: Interleukin-1 receptor-associated kinase 1 (Homo sapiens) (UniProt P51617); assay: Binding affinity to wild-type human partial length IRAK1 (R194 to S712 residues) expressed in HEK293 cells at 1 uM by Kinomescan method relative to control; assay type: cell-based

Chain of Serine/threonine-protein kinase PAK 6 (Homo sapiens) (Q9NQU5 whole entry, looked up, the tested form may be a part): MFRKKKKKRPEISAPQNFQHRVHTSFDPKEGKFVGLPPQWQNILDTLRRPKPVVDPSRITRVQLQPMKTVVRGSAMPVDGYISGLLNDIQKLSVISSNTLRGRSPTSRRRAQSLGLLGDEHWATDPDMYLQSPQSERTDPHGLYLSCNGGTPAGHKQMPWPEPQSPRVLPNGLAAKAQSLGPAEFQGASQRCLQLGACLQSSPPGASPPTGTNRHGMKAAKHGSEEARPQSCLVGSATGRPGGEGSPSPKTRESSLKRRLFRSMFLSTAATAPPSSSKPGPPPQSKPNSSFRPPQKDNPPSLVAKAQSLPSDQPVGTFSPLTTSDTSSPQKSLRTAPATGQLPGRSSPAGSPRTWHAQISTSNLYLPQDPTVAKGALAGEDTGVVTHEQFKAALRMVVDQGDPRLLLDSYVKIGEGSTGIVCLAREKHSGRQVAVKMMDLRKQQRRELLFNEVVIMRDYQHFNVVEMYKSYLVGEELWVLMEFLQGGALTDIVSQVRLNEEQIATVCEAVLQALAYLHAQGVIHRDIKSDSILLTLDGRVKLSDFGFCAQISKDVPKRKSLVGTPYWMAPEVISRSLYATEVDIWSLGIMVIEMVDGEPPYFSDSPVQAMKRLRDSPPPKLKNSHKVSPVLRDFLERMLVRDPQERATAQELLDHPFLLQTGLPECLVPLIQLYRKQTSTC
Chain of Platelet-derived growth factor receptor beta (Homo sapiens) (P09619 whole entry, the tested form may be a part): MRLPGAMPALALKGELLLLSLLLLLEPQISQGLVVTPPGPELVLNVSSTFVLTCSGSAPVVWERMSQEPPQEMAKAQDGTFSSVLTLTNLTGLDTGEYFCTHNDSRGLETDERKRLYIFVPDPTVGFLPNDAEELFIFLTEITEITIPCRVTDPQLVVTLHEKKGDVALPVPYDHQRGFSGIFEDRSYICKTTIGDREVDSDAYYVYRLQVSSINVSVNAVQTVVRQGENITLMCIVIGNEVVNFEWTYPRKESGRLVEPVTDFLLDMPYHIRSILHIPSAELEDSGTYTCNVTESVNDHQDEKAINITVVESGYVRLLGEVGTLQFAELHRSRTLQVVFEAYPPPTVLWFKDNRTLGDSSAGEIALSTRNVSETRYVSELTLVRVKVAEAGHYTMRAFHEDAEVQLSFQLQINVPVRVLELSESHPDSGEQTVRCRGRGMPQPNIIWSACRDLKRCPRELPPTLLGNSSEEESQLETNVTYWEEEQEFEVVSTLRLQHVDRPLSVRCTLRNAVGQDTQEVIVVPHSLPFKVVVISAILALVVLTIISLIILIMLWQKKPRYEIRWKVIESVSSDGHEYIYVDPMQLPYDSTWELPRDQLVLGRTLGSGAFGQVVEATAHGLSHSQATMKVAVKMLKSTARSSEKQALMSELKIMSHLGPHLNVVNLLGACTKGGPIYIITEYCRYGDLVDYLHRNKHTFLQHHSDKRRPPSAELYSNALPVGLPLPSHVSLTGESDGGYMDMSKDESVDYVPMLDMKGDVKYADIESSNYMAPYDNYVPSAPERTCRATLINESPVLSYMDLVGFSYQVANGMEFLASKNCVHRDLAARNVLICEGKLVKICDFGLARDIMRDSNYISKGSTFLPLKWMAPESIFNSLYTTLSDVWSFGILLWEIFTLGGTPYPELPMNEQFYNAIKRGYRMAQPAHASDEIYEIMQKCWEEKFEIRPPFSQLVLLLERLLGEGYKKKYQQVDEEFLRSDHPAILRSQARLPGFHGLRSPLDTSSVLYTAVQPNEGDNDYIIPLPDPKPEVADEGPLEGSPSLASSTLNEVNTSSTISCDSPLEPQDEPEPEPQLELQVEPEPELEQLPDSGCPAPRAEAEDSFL
Chain of Citron Rho-interacting kinase (Homo sapiens) (O14578 whole entry, the tested form may be a part): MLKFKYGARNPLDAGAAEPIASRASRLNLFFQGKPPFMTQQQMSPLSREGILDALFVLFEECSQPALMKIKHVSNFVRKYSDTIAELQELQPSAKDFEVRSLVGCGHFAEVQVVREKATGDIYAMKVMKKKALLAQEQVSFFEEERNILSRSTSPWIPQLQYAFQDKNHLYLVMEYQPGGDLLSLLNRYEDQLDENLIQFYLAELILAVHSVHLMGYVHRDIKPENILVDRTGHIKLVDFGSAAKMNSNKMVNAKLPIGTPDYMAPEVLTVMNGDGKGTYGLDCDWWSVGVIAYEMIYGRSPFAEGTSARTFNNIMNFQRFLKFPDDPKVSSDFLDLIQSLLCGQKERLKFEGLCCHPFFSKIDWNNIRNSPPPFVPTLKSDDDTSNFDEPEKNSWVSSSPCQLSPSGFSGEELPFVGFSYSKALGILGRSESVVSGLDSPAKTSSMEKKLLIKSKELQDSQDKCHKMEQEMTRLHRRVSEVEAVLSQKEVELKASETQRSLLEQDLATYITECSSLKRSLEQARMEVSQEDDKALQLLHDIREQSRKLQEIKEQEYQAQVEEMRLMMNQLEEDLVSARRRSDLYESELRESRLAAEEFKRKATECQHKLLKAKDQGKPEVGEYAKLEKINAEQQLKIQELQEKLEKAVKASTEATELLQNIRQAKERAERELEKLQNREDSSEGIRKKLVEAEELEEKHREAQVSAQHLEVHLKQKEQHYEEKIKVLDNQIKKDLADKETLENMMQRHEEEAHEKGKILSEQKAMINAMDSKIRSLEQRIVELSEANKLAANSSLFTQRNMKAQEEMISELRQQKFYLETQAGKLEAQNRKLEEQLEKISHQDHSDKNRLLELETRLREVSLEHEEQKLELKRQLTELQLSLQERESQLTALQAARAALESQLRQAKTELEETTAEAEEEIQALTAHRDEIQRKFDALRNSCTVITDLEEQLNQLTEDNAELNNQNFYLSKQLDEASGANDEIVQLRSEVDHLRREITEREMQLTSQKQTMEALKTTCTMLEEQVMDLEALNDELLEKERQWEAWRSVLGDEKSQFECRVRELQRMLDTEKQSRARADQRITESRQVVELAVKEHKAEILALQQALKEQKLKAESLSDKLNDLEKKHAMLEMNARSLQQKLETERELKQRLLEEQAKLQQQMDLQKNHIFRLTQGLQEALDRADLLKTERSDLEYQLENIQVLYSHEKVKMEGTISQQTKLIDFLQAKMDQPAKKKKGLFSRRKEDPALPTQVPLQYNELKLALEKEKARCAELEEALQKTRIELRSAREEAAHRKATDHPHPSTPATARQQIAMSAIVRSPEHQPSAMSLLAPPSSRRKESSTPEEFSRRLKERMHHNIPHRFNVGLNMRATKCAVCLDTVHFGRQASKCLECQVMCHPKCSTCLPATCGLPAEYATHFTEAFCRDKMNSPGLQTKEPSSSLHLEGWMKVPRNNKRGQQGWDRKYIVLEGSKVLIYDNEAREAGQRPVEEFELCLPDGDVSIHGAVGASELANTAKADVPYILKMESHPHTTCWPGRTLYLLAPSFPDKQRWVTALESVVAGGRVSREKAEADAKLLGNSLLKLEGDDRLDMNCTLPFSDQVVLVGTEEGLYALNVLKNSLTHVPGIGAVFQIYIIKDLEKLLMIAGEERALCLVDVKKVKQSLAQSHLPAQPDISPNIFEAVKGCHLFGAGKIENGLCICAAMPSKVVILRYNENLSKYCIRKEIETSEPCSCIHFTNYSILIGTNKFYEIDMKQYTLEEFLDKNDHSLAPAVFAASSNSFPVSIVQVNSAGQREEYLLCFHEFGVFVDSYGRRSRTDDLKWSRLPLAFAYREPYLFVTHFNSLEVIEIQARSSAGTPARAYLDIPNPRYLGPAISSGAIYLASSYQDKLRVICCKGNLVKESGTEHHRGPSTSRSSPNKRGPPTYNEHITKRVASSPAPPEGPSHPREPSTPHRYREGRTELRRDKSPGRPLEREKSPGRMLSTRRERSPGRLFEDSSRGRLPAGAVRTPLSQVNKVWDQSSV
Chain of Serine/threonine-protein kinase PRP4 homolog (Homo sapiens) (Q13523 whole entry, the tested form may be a part): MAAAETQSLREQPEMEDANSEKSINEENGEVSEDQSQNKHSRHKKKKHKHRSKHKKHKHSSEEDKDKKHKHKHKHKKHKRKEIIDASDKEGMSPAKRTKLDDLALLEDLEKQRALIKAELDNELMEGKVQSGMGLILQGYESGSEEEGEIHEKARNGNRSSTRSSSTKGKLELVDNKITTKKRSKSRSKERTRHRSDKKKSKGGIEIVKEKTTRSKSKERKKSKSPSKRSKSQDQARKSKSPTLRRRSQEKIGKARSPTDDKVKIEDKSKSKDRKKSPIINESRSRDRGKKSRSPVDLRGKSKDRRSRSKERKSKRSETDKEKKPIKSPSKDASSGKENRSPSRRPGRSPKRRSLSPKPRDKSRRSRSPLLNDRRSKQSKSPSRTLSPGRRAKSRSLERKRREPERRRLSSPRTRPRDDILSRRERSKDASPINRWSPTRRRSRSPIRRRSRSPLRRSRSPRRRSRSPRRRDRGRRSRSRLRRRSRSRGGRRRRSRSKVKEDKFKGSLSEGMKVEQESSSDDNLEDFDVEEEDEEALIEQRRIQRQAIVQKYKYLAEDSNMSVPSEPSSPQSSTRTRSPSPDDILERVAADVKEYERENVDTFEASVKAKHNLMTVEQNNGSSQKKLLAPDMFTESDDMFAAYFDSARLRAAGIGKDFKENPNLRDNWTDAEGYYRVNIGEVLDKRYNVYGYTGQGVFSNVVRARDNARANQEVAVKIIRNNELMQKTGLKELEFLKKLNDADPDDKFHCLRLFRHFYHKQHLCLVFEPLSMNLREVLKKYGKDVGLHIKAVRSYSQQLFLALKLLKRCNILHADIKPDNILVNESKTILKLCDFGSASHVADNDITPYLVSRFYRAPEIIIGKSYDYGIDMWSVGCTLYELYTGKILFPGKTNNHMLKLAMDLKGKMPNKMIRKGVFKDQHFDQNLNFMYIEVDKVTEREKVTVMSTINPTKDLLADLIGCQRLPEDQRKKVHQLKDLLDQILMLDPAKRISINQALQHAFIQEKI

| Structure (SMILES) | Activity [1] [%] | Activity [2] [%] | Activity [3] [%] | Activity [4] [%] | Activity [5] [%] | Activity [6] [%] | Activity [7] [%] | Activity [8] [%] | Activity [9] [%] | Activity [10] [%] | Activity [11] [%] | Activity [12] [%] | Activity [13] [%] | Activity [14] [%] | Activity [15] [%] | Activity [16] [%] | Activity [17] [%] | Activity [18] [%] | Activity [19] [%] | Activity [20] [%] | further results |
| --- | --- | --- | --- | --- | --- | --- | --- | --- | --- | --- | --- | --- | --- | --- | --- | --- | --- | --- | --- | --- | --- |
| CCC(=O)Nc1ccc(C(=O)Nc2ccc(Nc3ncc4c(n3)N(C)c3ccc(C)cc3C(=O)N4C)cc2)cc1 | 100 | 97 | 100 | 87 | 98 | 100 | 94 | 90 | 55 | 51 | 94 | 100 | 81 | 91 | 52 | 45 | 84 | 93 | 71 | 60 | Activity [21]: 96%; Activity [22]: 85%; Activity [23]: 64%; Activity [24]: 79%; Activity [25]: 90% |
| C=CC(=O)Nc1ccc(C(=O)Nc2ccc(Nc3ncc4c(n3)N(C)c3ccc(C)cc3C(=O)N4C)cc2)cc1 | 100 | 93 | 99 | 96 | 100 | 82 | 91 | 94 | 99 | 96 | 100 | 99 | 79 | 92 | 100 | 100 | 94 | 100 | 89 | 92 | Activity [21]: 100%; Activity [22]: 84%; Activity [23]: 70%; Activity [24]: 100%; Activity [25]: 95% |
